Entries after “also recorded” stand apart in the source; their conditions may differ.
How the values were obtained:
5-HT1AR [1] = target: T1, 5-HT1AR (Homo sapiens, UniProt P08908); assay: 5-HT1AR competition binding with [3H]8-OH-DPAT
T1 sequence (P08908 1-422): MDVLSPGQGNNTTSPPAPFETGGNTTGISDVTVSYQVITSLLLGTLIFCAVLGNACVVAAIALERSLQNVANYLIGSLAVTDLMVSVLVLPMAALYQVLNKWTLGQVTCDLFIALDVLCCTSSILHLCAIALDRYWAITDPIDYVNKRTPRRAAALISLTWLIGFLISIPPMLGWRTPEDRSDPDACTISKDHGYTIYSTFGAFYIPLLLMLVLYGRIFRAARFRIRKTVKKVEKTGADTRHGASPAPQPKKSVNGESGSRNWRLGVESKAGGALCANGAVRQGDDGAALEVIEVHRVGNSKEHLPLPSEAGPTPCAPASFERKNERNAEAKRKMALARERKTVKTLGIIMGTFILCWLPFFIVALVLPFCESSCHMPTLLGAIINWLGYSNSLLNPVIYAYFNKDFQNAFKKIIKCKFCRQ

α-1AR = α-1AR competition binding with [3H]-7-methoxyprazosin; settings: for selectivity for 5-HT1AR over α-1AR: ratio of Ki values
5-HT1AR [2] = target: T1, 5-HT1AR; assay: Agonist-stimulated [35S]GTPγS binding in CHO-h5-HT1A cell membranes; assay type: biochemical
Summary of the method: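 Membranes from CHO cells stably expressing human 5-HT1AR were used. [35S]GTPγS was added at 0.1 nM and incubation continued for 60 min at room temperature. The reaction was stopped by rapid filtration through GF/B filters, followed by three washes with ice-cold 20 mM HEPES, pH 7.4. Bound radioactivity was counted by liquid scintillation. The response was taken as binding above basal.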

SMILES	5-HT1AR binding affinity (in words) (5-HT1AR [1])	selectivity for 5-HT1AR over α-1AR (α-1AR)	selectivity for 5-HT1AR over α-1AR (in words) (α-1AR)	agonist profile as measured by GTPγS binding (in words) (5-HT1AR [2])
COc1ccccc1N1CCN(CCCCn2ncc(=O)n(C)c2=O)CC1 [Compound 8]	nanomolar affinity	–	–	–
COc1ccc(N2CCN(CCCCn3ncc(=O)n(C)c3=O)CC2)cc1 [Compound 10]	sharp decrease in affinity	–	–	–
COc1ccc(N2CCN(CCCCn3ncc(=O)n(C)c3=O)CC2)c(OC)c1 [Compound 11]	sharp decrease in affinity	–	–	–
CCOc1ccccc1N1CCN(CCCCn2ncc(=O)n(C)c2=O)CC1 [Compound 12]	nanomolar affinity	–	–	–
Cn1c(=O)cnn(CCCCN2CCN(c3ccccc3OCCCF)CC2)c1=O [Compound 14]	nanomolar affinity	–	–	–
CSc1ccccc1N1CCN(CCCCn2ncc(=O)n(C)c2=O)CC1 [Compound 17]	nanomolar affinity	–	–	–
Cn1c(=O)cnn(CCCCN2CCN(c3ccc(I)cc3)CC2)c1=O [Compound 19]	sharp decrease in affinity	–	–	–
Cn1c(=O)cnn(CCCCN2CCN(c3ccccc3C#N)CC2)c1=O [Compound 20]	nanomolar affinity	–	–	–
Cn1c(=O)cnn(CCCCN2CCN(c3c(Br)cccc3C#N)CC2)c1=O [Compound 23]	sharp decrease in affinity	–	–	–
Cn1c(=O)cnn(CCCCN2CCN(c3ccccc3O)CC2)c1=O [Compound 24]	nanomolar affinity	> 10,000 times	–	–
Cn1c(=O)cnn(CCCCN2CCN(c3cccc(O)c3)CC2)c1=O [Compound 25]	nanomolar affinity; also recorded: high affinity	–	excellent selectivity	–
Cn1c(=O)cnn(CCCCN2CCN(c3ccccn3)CC2)c1=O [Compound 27, 4-Methyl-2-(4-(4-(pyridin-2-yl)piperazin-1-yl)butyl)-1,2,4-triazine-3,5(2H,4H)-dione]	high affinity	–	excellent selectivity	–
Cn1c(=O)cnn(CCCCN2CCN(c3ncccc3F)CC2)c1=O [Compound 29]	high affinity	–	excellent selectivity	–
Cn1c(=O)cnn(CCCCN2CCN(c3ccccc3S)CC2)c1=O [Compound 31]	nanomolar affinity	> 10000 times	–	–
Cn1c(=O)cnn(CCCCN2CCN(c3cccc(F)n3)CC2)c1=O [Compound 32]	high affinity; also recorded: nanomolar affinity	–	excellent selectivity; also recorded: higher selectivity to 5-HT1AR over α-1AR in comparison to CUMI-101	robust agonist profile
Cn1c(=O)cnn(CCCCN2CCN(c3cccc(Br)n3)CC2)c1=O [Compound 33]	high affinity	–	excellent selectivity	–
COc1ccccc1N1CCN(CCCCCn2ncc(=O)n(C)c2=O)CC1 [Compound 38]	did not see considerable improvement	–	–	–
COc1ccc2cccc(N3CCN(CCCCCn4ncc(=O)n(C)c4=O)CC3)c2c1 [Compound 42]	did not see considerable improvement	–	–	–

Source: PMC4294696 (Bioorganic & medicinal chemistry letters, 2014)
